In ChEMBL document CHEMBL3856229, “Hybrid Antibiotic Overcomes Resistance in P. aeruginosa by Enhancing Outer Membrane Penetration and Reducing Efflux” (J Med Chem, 2016):
Active and inactive are the calls of the source. No cut-off for these calls is given here.

Legend:
Format in all cases: functional
Pseudomonas aeruginosa [1] = assay: Antimicrobial activity against Pseudomonas aeruginosa PAO200
How it was run: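 MIC (µg/mL) determined in PAO200, a PAO1-derived MexAB-OprM deletion strain used to assess efflux effects.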

Pseudomonas aeruginosa [2] = assay: Antibacterial activity against multidrug-resistant/tobramycin-susceptible Pseudomonas aeruginosa isolate 86079
[3] = test system: Staphylococcus epidermidis; assay: Antibacterial activity against methicillin-susceptible Staphylococcus epidermidis isolate CANWARD-2008 81388 after 24 hrs by microtitre broth dilution method; conditions: isolate CANWARD-2008 81388, 24 h
Pseudomonas aeruginosa [4] = assay: Antibacterial activity against extremely drug-resistant Pseudomonas aeruginosa isolate 104354 infected in Galleria mellonella assessed as larvae survival at 75 mg/kg administered as single dose measured after 96 hrs; conditions: isolate 104354, 96 h
How it was run: (§1)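 Galleria mellonella larvae were infected with 10^6 CFU of XDR P. aeruginosa #104354, resistant to all antipseudomonal classes except colistin. A single injected drug dose was given 2 h post-infection: 50 mg/kg with survival read at 24 h, or 75 mg/kg with survival read at 96 h. Controls were infected untreated larvae and PBS-injected larvae. Two independent experiments of 15 larvae each (n = 30).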

[5] = Selectivity ratio of MIC for Pseudomonas aeruginosa PAO1 to MIC for Pseudomonas aeruginosa PAO750
How it was run: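 MICs were measured in PAO1 and in PAO750. PAO750 is a PAO1 derivative lacking the MexAB-OprM, MexCD-OprJ, MexEF-OprN, MexJK and MexXY efflux pumps and the outer membrane protein OpmH.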

Pseudomonas aeruginosa [6] = assay: Antimicrobial activity against Pseudomonas aeruginosa PAO1 assessed as outer membrane damage at 8 ug/ml after 3 to 4 hrs by uranyl acetate staining based transmission electron microscopy
How it was run: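 PAO1 in Mueller-Hinton broth was exposed to 8 µg/mL at 37 °C (3 h in the legend, 4 h in the text). Untreated cells were the reference. Morphology was imaged by transmission electron microscopy at 75 kV.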

Pseudomonas aeruginosa [7] = assay: Antibacterial activity against Pseudomonas aeruginosa PAO1
Pseudomonas aeruginosa [8] = assay: Antibacterial activity against multidrug/extremely drug-resistant/colistin-susceptible Pseudomonas aeruginosa isolate 264-104354
Pseudomonas aeruginosa [9] = assay: Antibacterial activity against multidrug/extremely drug-resistant/colistin-susceptible Pseudomonas aeruginosa isolate 259-96918
Pseudomonas aeruginosa [10] = assay: Antibacterial activity against Pseudomonas aeruginosa ATCC 27853 after 24 hrs by microtitre broth dilution method; conditions: ATCC 27853, 24 h
Pseudomonas aeruginosa [11] = assay: Induction of cytoplasmic membrane depolarization in Pseudomonas aeruginosa PAO1 by DiSC3(5) dye based fluorescence assay
Escherichia coli [12] = assay: Antibacterial activity against amikacin-resistant Escherichia coli isolate CAN-ICU 63074 after 24 hrs by microtitre broth dilution method; conditions: isolate CAN-ICU 63074, 24 h
Pseudomonas aeruginosa [13] = assay: Antibacterial activity against multidrug-resistant/tobramycin-susceptible Pseudomonas aeruginosa isolate 86141
Pseudomonas aeruginosa [14] = assay: Antibacterial activity against Pseudomonas aeruginosa PAO1 assessed as fractional inhibitory concentration index after 18 hrs in presence of rifampicin by checkerboard method
How it was run: (§2)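 Checkerboard combinations of the hybrid with each partner antibiotic were tested against P. aeruginosa PAO1. Interaction is expressed as the fractional inhibitory concentration (FIC) index: ≤0.5 means synergy, 1–2 no interaction, ≥4 antagonism.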

Pseudomonas aeruginosa [15] = assay: Antibacterial activity against multidrug/extremely drug-resistant/colistin-susceptible Pseudomonas aeruginosa isolate 100036
Pseudomonas aeruginosa [16] = assay: Antibacterial activity against gentamicin-resistant Pseudomonas aeruginosa isolate CAN-ICU 62308 after 24 hrs by microtitre broth dilution method; conditions: isolate CAN-ICU 62308, 24 h
Escherichia coli [17] = assay: Antibacterial activity against fluoroquinolone resistant Escherichia coli isolate 98550 harboring beta-lactamase CTX-M-15/OXA-1
Pseudomonas aeruginosa [18] = assay: Antibacterial activity against gentamicin/tobramycin-resistant Pseudomonas aeruginosa isolate CANWARD-2011 96846 after 24 hrs by microtitre broth dilution method; conditions: isolate CANWARD-2011 96846, 24 h
Pseudomonas aeruginosa [19] = assay: Potentiation of moxifloxacin induced antibacterial activity against pandrug-resistant Pseudomonas aeruginosa isolate 101243 assessed as moxifloxacin MIC at <= […] ug/ml (reference value: 8 ug/ml)
Pseudomonas aeruginosa [20] = assay: Antibacterial activity against Pseudomonas aeruginosa PAO1 assessed as fractional inhibitory concentration index after 18 hrs in presence of tobramycin by checkerboard method; how it was run: as §2
Pseudomonas aeruginosa [21] = assay: Bactericidal activity against Pseudomonas aeruginosa PAO1 at 2 times MIC up to 24 hrs by time-kill kinetic study
How it was run: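 PAO1 was grown in MH broth with varying concentrations of the test agent; colistin at its MIC served as comparator. Viable counts (CFU) were followed up to 24 h. There were three independent experiments, and each point is the mean of three determinations ± SEM.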

Enterococcus faecium = assay: Antibacterial activity against Enterococcus faecium ATCC 27270 after 24 hrs by microtitre broth dilution method; conditions: ATCC 27270, 24 h
Escherichia coli [22] = assay: Antibacterial activity against fluoroquinolone resistant Escherichia coli isolate 89439 harboring beta-lactamase CTX-M-15/OXA-1
Escherichia coli [23] = assay: Antibacterial activity against fluoroquinolone resistant Escherichia coli isolate 88273 harboring beta-lactamase CTX-M-15/TEM-1/OXA-1
Pseudomonas aeruginosa [24] = assay: Antibacterial activity against Pseudomonas aeruginosa PAO1 assessed as fractional inhibitory concentration index after 18 hrs in presence of moxifloxacin by checkerboard method; how it was run: as §2
Escherichia coli [25] = assay: Antibacterial activity against fluoroquinolone resistant Escherichia coli isolate 95882 harboring beta-lactamase KPC-3/TEM-1
Pseudomonas aeruginosa [26] = assay: Antibacterial activity against extremely drug-resistant Pseudomonas aeruginosa isolate 104354 infected in Galleria mellonella assessed as larvae survival at 50 mg/kg administered as single dose measured after 24 hrs (reference value: 27 %); conditions: isolate 104354, 24 h; how it was run: as §1
Pseudomonas aeruginosa [27] = assay: Antibacterial activity against Pseudomonas aeruginosa PAO1 assessed as fractional inhibitory concentration index after 18 hrs in presence of minocycline by checkerboard method; how it was run: as §2
Escherichia coli [28] = assay: Antibacterial activity against fluoroquinolone resistant Escherichia coli isolate 87164 harboring beta-lactamase CTX-M-15/TEM-1
Pseudomonas aeruginosa [29] = assay: Potentiation of ciprofloxacin induced antibacterial activity against multidrug/extremely drug-resistant Pseudomonas aeruginosa isolate PA260-97103 assessed as ciprofloxacin MIC at <= […] ug/ml (reference value: […] to […] ug/ml)
Pseudomonas aeruginosa [30] = assay: Potentiation of moxifloxacin induced antibacterial activity against multidrug/extremely drug-resistant Pseudomonas aeruginosa isolate PA262-101856 assessed as moxifloxacin MIC at <= […] ug/ml (reference value: […] to […] ug/ml)
Pseudomonas aeruginosa [31] = assay: Antibacterial activity against multidrug-resistant/tobramycin-susceptible Pseudomonas aeruginosa isolate 84745
Escherichia coli [32] = assay: Antibacterial activity against fluoroquinolone resistant Escherichia coli isolate 90789 harboring beta-lactamase KPC-3/TEM-1
Pseudomonas aeruginosa [33] = assay: Antibacterial activity against Pseudomonas aeruginosa PAO1 assessed as fractional inhibitory concentration index after 18 hrs in presence of erythromycin by checkerboard method; how it was run: as §2
Pseudomonas aeruginosa [34] = assay: Antibacterial activity against multidrug-resistant/tobramycin-susceptible Pseudomonas aeruginosa isolate 79199
Escherichia coli [35] = assay: Antibacterial activity against of wild-type Escherichia coli isolate 79768

Compound `COc1c(N2C[C@@H]3CCCN(CCCCCCCCCCCCO[C@@H]4[C@@H](O[C@H]5O[C@H](CO)[C@@H](O)[C@H](N)[C@H]5O)[C@H](N)C[C@H](N)[C@H]4O[C@H]4O[C@H](CN)[C@@H](O)C[C@H]4N)[C@@H]3C2)c(F)cc2c(=O)c(C(=O)O)cn(C3CC3)c12.Cl.Cl.Cl.Cl.Cl` has an MIC (Pseudomonas aeruginosa [1]) of 4 µg/mL, an MIC (Pseudomonas aeruginosa [2]) of 4 µg/mL and an MIC [3] of 2 µg/mL. For the same compound, the survival at 75 mg/kg (Pseudomonas aeruginosa [4]) was 20%, the Selectivity ratio [5] was 8 and the Activity (Pseudomonas aeruginosa [6]) was “Active”. It also gave an MIC (Pseudomonas aeruginosa [7]) of 4 µg/mL, an MIC (Pseudomonas aeruginosa [8]) of 4 µg/mL and an MIC (Pseudomonas aeruginosa [9]) of 2 µg/mL. For the same compound, the MIC (Pseudomonas aeruginosa [10]) was 4 µg/mL, the Activity (Pseudomonas aeruginosa [11]) was “Dose-dependent effect” and the MIC (Escherichia coli [12]) was 4 µg/mL. The MIC (Pseudomonas aeruginosa [13]) was 4 µg/mL, the “fractional inhibitory concentration index (FICI)” value (Pseudomonas aeruginosa [14]) was 0.15 and the MIC (Pseudomonas aeruginosa [15]) was 8 µg/mL. For the same compound, the MIC (Pseudomonas aeruginosa [16]) was 8 µg/mL, the MIC (Escherichia coli [17]) was ≥ 64 µg/mL and the MIC (Pseudomonas aeruginosa [18]) was 4 µg/mL. The MIC (Pseudomonas aeruginosa [19]) was 0.06 µg/mL, the “fractional inhibitory concentration index (FICI)” value (Pseudomonas aeruginosa [20]) was >2 and the Activity (Pseudomonas aeruginosa [21]) was “Active”. For the same compound, the MIC (Enterococcus faecium) was 16 µg/mL, the MIC (Escherichia coli [22]) was ≥ 64 µg/mL and the MIC (Escherichia coli [23]) was ≥ 64 µg/mL. For the same compound, the “fractional inhibitory concentration index (FICI)” value (Pseudomonas aeruginosa [24]) was 0.18, the MIC (Escherichia coli [25]) was ≥ 64 µg/mL and the survival at 50 mg/kg (Pseudomonas aeruginosa [26]) was 100%. For the same compound, the “fractional inhibitory concentration index (FICI)” value (Pseudomonas aeruginosa [27]) was 0.15, the MIC (Escherichia coli [28]) was ≥ 64 µg/mL and the MIC (Pseudomonas aeruginosa [29]) was 1 µg/mL. For the same compound, the MIC (Pseudomonas aeruginosa [30]) was 2 µg/mL, the MIC (Pseudomonas aeruginosa [31]) was 8 µg/mL and the MIC (Escherichia coli [32]) was ≥ 64 µg/mL. For the same compound, the “fractional inhibitory concentration index (FICI)” value (Pseudomonas aeruginosa [33]) was 0.26, the MIC (Pseudomonas aeruginosa [34]) was 8 µg/mL and the MIC (Escherichia coli [35]) was ≤ 2 µg/mL.
